V1aR counter – activates human V1a receptor in oxytocin agonist counter-screen. AID 2797. P37288. CHO-V1R cells, Fluo-8 calcium fluorescence, agonist mode; 0% DMSO, 100% 3 nM vasopressin. activation, % at 3 µM. actives 0.25% (n = 320,000);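 active = activation above the mean activation of all tested compounds plus 3 SD, per screening run, cut at about 20% in these data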;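 also: signal is peak over basal fluorescence ratio across a 100 second FLIPR read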
OXTR ag – activates the human oxytocin receptor; CHO-OTR cells, Fluo-8 calcium fluorescence; normalized: DMSO 0%, oxytocin 100%; P30559; actives 0.32% (n = 320,000); activation, % at 3 µM; AID 2435;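 active = activation above the mean of all tested compounds plus 3 SD, cutoff set per screening run, cut at about 20% in these data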;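 also: peak over basal fluorescence ratio from a 100 s FLIPR kinetic read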
zfTRPN1 agonist – activates the zebrafish TRPN1 channel; HEK293 zebrafish TRPN1-YFP, Fluo-8 calcium fluorescence; 100% = response to 87 µM carbachol; activation, % at 3 µM; actives 0.18% (n = 220,000); AID 1424;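 active = activation above its plate's cutoff, the mean activation of test wells on that plate plus 3 SD, cut at about 19% in these data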
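System: zebrafish TRPN1-YFP in HEK293 cells / Dosing: 3 µM single point / Timing: dye loading 1 h at 37 °C, then 30 min room temperature / Signal: Fluo-8 calcium fluorescence, excitation 470-495 nm, emission 515-575 nm / Read-out basis: percent activation from peak over basal fluorescence ratio, control-normalized / Control set: high carbachol 87 µM, low DMSO alone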
OXTR potentiator – potentiators of human oxytocin receptor | P30559 | CHO-OTR cells, Fluo-8 calcium fluorescence, potentiator mode; 0% = oxytocin EC15, 100% = EC100 | activation, % at 3 µM | actives 0.061% (n = 320,000) | AID 2445;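 active = activation above that plate's cutoff, the mean activation of tested compounds plus 3 SD, cut at about 6.6% in these data, passing the limit was not always enough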
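Assay system: CHO-OTR cells, human receptor / Also added: oxytocin at about EC15, sub-maximal agonist stimulus / Dosing: single dose, 3.0 µM nominal final compound concentration / Incubation: 6 min pre-incubation, 100 s read / Technique: Fluo-8 calcium dye fluorescence / Read-out: % activation vs EC15 and EC100 oxytocin / Benchmarks: EC15 oxytocin low, 75 nM oxytocin high / Replicates: singlicate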
TRPML3 agonist – activates the human TRPML3 channel; AID 1448; actives 0.29% (n = 220,000); activation, % at 3 µM; HEK293 TRPML3-YFP, Fluo-8 calcium fluorescence; 100% = the carbachol control signal; Q8TDD5;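 active = activation above its plate's cutoff, the mean activation of the plate's test wells plus 3 SD, cut at about 12% in these data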
Target sequence (Q8TDD5 whole entry, looked up): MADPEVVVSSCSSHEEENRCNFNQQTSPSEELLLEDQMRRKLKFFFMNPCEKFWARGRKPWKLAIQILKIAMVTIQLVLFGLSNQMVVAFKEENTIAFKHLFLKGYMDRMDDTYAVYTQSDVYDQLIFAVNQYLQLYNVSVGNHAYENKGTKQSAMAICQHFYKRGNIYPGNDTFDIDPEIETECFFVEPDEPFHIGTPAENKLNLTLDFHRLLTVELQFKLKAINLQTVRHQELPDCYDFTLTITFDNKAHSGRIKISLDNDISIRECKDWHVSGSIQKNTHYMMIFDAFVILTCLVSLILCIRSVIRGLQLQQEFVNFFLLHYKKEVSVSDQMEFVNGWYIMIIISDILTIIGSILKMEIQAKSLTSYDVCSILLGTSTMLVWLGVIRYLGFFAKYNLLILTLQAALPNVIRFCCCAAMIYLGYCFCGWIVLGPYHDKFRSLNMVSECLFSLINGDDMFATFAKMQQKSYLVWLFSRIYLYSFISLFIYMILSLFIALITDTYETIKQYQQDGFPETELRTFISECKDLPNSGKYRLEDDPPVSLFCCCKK
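Material: HEK293 cells stably carrying human TRPML3-YFP; compound dosing: single dose, 3 µM final nominal compound, 0.3% DMSO final; incubation: 1-h 37 °C dye load, 5-s basal, 120-s post-compound reads; technique: Fluo-8 intracellular calcium fluorescence, excitation 470-495 nm, emission 515-575 nm; read-out basis: percent activation from peak-to-basal fluorescence ratio, scaled between DMSO and carbachol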
Hits are given with their value. Shown are actives, neighbours in structure and some others; about 0.58% of the full set was active somewhere.

CCN(CC)c1ccc(/C=C2\SC(=O)N(C(C)C)C2=O)o1 was read as V1aR counter inactive, OXTR ag inactive, zfTRPN1 agonist 40, OXTR potentiator inactive and TRPML3 agonist inactive.
`O=c1c(O)c(-c2cccs2)oc2ccccc12` gave V1aR counter 59, OXTR ag 35, zfTRPN1 agonist 26, OXTR potentiator inactive and TRPML3 agonist 16.
CCOC(=O)C1=NN(C(=O)c2ccc(OC)cc2)C(O)(c2ccc(Cl)cc2)C1 (stereo not drawn) was read as V1aR counter inactive, OXTR ag inactive, zfTRPN1 agonist inactive, OXTR potentiator inactive and TRPML3 agonist inactive.
Screening Nc1nc(Nc2cccc(F)c2)nc(NCCO)c1[N+](=O)[O-] returned V1aR counter inactive, OXTR ag inactive, zfTRPN1 agonist inactive, OXTR potentiator 12 and TRPML3 agonist inactive.
Cn1c2c(c(=O)n(C)c1=O)C(C(F)(F)F)(C(F)(F)F)N=C(c1ccc(Cl)cc1)N2 was read as V1aR counter inactive, OXTR ag inactive, zfTRPN1 agonist 29, OXTR potentiator inactive and TRPML3 agonist 20.
For CN1/C(=C/C=C(C#N)C#N)C(C)(C)c2ccccc21 the results were V1aR counter inactive, OXTR ag inactive, zfTRPN1 agonist inactive, OXTR potentiator inactive and TRPML3 agonist inactive.
For Cn1c(N)c(-c2ccccc2)c2ccc([N+](=O)[O-])cc2c1=O the results were V1aR counter 51.2, OXTR ag 45.7 and OXTR potentiator inactive.
`COc1cc(OC)cc(OC(=O)C2CCN(S(=O)(=O)c3ccc(OC)c(OC)c3)CC2)c1` gave V1aR counter inactive, OXTR ag inactive and OXTR potentiator inactive.
For OCC[C@@H]1C[C@H](O)[C@@H](O)[C@]2(CCc3ccccc3O2)O1 the results were V1aR counter inactive, OXTR ag inactive and OXTR potentiator inactive.
For Cc1cccc(CSC(Nc2ccc(F)cc2)=C(C#N)C#N)c1 the results were V1aR counter inactive, OXTR ag inactive, zfTRPN1 agonist 26, OXTR potentiator inactive and TRPML3 agonist 19.
For Cc1ccccc1NC(=O)CN1C(=O)N/C(=C\c2ccc(N3CCOCC3)c(F)c2)C1=O the results were V1aR counter inactive, OXTR ag inactive, zfTRPN1 agonist inactive, OXTR potentiator 9.9 and TRPML3 agonist inactive.
Screening CN(C)CCCNS(=O)(=O)c1ccc(N2CCC(c3ccc(Cl)cc3)=N2)cc1 returned V1aR counter inactive, OXTR ag 19.7, zfTRPN1 agonist inactive, OXTR potentiator inactive and TRPML3 agonist inactive.
`Cc1ccc(C2C(C(=O)c3cccs3)=C(O)C(=O)N2c2nnc(C)s2)cc1` (stereo not drawn) gave V1aR counter inactive, OXTR ag inactive, zfTRPN1 agonist 42.3, OXTR potentiator inactive and TRPML3 agonist 22.0.
Screening Cc1ccc(NS(=O)(=O)c2ccc(C(=O)NCc3ccccn3)cc2)cc1 returned V1aR counter 31, OXTR ag 25 and OXTR potentiator inactive.
Nc1c(C(=O)c2ccccc2)sc2nsc(SCCN3CCCC3)c12 was read as V1aR counter inactive, OXTR ag inactive, zfTRPN1 agonist 26, OXTR potentiator inactive and TRPML3 agonist 13.
For Cc1nn(-c2ccc([N+](=O)[O-])cc2)c2c1C(c1ccc(OC(F)F)cc1)N1C(=N2)C(=O)Nc2ccccc21 (stereo not drawn) the results were V1aR counter inactive, OXTR ag inactive, zfTRPN1 agonist inactive, OXTR potentiator inactive and TRPML3 agonist inactive.
Cc1c2cc(O)c(=O)cc-2oc2cc(O)c(O)cc12 was read as V1aR counter inactive, OXTR ag 68, zfTRPN1 agonist inactive, OXTR potentiator inactive and TRPML3 agonist inactive.
Cc1ccc(NS(=O)(=O)c2ccc(C(=O)NC3CCN(Cc4ccccc4)CC3)cc2)cc1 was read as V1aR counter 21, OXTR ag 22 and OXTR potentiator inactive.
For Cc1cc(=O)[nH]c(SCC(=O)Nc2ccccc2C)n1 the results were V1aR counter inactive, OXTR ag inactive, zfTRPN1 agonist 20, OXTR potentiator inactive and TRPML3 agonist inactive.
For CCN(CC)c1ccc(/C=C2\C(=O)c3ccc(C(=O)O)cc3C2=O)cc1 the results were V1aR counter 66, OXTR ag 161, zfTRPN1 agonist 69, OXTR potentiator inactive and TRPML3 agonist 23.
For CC(C)C1CCC(C(=O)N[C@H](Cc2ccccc2)C(=O)O)CC1 (stereo partly drawn) the results were V1aR counter inactive, OXTR ag inactive, zfTRPN1 agonist inactive, OXTR potentiator inactive and TRPML3 agonist inactive.
O=C(C[C@H]1C/C=C\C[C@H](Cc2ccc(F)cc2)C(=O)O[C@@H](c2ccccc2)CNC1=O)N[C@H](CO)Cc1ccccc1 was read as V1aR counter 60, OXTR ag 45 and OXTR potentiator inactive.
CC(C)NC(=O)NC(=O)COc1c(F)c(F)cc(F)c1F was read as V1aR counter inactive, OXTR ag inactive, zfTRPN1 agonist inactive, OXTR potentiator inactive and TRPML3 agonist 17.
O=c1oc2ccc3ccccc3c2cc1-c1nnc(-c2ccccc2)o1 was read as V1aR counter inactive, OXTR ag inactive, zfTRPN1 agonist inactive, OXTR potentiator inactive and TRPML3 agonist inactive.
For COc1ccc(CNC(=O)CCS(=O)(=O)c2ccc3c(c2)oc(=O)n3C)cc1 the results were V1aR counter inactive, OXTR ag inactive and OXTR potentiator inactive.
`N=c1n(Cc2ccc(Cl)cc2)c2ccccc2n1CC(O)COc1ccccc1` (stereo not drawn) gave V1aR counter 25.4, OXTR ag 37.0, zfTRPN1 agonist inactive, OXTR potentiator inactive and TRPML3 agonist inactive.
For Cc1ccc(NC(=O)CN2C(=O)N/C(=C/c3ccc(N4CCOCC4)cc3)C2=O)cc1 the results were V1aR counter inactive, OXTR ag inactive, zfTRPN1 agonist inactive, OXTR potentiator inactive and TRPML3 agonist inactive.
CC1=C/C(=C\C=C(C#N)C#N)N(C)c2ccccc21 was read as V1aR counter 32, OXTR ag 23, zfTRPN1 agonist 27, OXTR potentiator inactive and TRPML3 agonist 17.
CCCCOc1ccc(-c2nnn(CC(=O)Nc3ncc(CC(=O)OCC)s3)n2)cc1 was read as V1aR counter 27, OXTR ag 33, zfTRPN1 agonist inactive, OXTR potentiator inactive and TRPML3 agonist inactive.
Screening Cc1ccc(/C=C/c2ccc(=O)n(Cc3ccccc3Cl)n2)cc1 returned V1aR counter inactive, OXTR ag inactive, zfTRPN1 agonist inactive, OXTR potentiator inactive and TRPML3 agonist inactive.
Screening O=C(O)CCC(=O)Nc1nnc(C(F)(F)F)s1 returned V1aR counter inactive, OXTR ag inactive, zfTRPN1 agonist inactive, OXTR potentiator inactive and TRPML3 agonist inactive.
Screening CCN(CC)c1ccc(C2Nc3cccc4cccc(c34)N2)c(O)c1 returned V1aR counter inactive, OXTR ag 32.0, zfTRPN1 agonist inactive, OXTR potentiator inactive and TRPML3 agonist inactive.
